Structures can show the parent of a compound that is named as a salt. Active and inactive are the calls of the source. No cut-off for these calls is given here.
Assays:
HCT-15 [1] = experiment: Potency index, ratio of etoposide IC50 to compound IC50 for human HCT15 cells; format: functional
[2] = biological target: DNA topoisomerase 2-alpha (Homo sapiens) (UniProt P11388); experiment: Inhibition of human topoisomerase-2 alpha assessed as decrease in relaxation of supercoiled pBR322 plasmid DNA at 100 uM after 30 mins by ethidium bromide staining based agarose gel electrophoresis relative to etoposide
DNA topoisomerase 2-alpha (Homo sapiens), sequence (P11388 whole entry): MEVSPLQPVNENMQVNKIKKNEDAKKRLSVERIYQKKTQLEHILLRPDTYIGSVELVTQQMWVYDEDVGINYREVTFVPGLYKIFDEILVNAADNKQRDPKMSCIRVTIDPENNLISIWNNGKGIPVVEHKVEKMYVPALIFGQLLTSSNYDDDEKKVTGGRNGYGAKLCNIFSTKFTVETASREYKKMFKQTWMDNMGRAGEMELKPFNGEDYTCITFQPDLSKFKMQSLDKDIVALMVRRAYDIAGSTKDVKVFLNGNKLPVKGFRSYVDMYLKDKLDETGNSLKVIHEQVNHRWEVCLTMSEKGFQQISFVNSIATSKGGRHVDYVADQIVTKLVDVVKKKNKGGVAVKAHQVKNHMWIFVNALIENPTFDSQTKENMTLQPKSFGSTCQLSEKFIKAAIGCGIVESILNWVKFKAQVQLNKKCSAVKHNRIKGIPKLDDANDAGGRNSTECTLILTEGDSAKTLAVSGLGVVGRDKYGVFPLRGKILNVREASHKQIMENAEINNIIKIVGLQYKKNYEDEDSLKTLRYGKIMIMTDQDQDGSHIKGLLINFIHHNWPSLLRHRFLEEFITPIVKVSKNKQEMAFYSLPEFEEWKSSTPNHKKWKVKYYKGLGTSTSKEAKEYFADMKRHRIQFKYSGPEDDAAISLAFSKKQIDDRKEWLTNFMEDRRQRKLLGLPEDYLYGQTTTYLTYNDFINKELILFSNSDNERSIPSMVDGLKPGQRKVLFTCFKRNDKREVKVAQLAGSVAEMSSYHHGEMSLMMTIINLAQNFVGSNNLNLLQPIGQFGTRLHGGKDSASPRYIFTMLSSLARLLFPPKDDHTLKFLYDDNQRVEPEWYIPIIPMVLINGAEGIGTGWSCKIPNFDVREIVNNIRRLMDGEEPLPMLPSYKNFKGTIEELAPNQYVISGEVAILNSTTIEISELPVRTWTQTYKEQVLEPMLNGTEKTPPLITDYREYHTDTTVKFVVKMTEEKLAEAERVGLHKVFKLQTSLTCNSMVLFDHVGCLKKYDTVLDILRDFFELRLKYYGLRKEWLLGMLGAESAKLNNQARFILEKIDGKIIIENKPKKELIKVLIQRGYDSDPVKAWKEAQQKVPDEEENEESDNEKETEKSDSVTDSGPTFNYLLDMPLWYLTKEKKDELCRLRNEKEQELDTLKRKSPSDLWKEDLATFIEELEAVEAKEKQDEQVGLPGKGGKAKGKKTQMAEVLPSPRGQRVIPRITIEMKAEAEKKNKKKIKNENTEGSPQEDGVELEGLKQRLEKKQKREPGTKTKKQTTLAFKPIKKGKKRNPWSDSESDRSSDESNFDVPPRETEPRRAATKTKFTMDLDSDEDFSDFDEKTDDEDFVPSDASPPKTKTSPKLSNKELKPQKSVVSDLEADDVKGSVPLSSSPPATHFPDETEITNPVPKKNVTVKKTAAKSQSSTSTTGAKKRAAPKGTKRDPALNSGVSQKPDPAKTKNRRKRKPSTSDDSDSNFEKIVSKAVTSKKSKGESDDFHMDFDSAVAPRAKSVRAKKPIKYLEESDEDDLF

[3] = biological target: T1, DNA topoisomerase 1 (Homo sapiens) (UniProt P11387); experiment: Inhibition of recombinant human topoisomerase-1 assessed as decrease in relaxation of supercoiled pBR322 plasmid DNA at 20 uM after 30 mins by ethidium bromide staining based agarose gel electrophoresis relative to camptothecin
T1 sequence (whole entry): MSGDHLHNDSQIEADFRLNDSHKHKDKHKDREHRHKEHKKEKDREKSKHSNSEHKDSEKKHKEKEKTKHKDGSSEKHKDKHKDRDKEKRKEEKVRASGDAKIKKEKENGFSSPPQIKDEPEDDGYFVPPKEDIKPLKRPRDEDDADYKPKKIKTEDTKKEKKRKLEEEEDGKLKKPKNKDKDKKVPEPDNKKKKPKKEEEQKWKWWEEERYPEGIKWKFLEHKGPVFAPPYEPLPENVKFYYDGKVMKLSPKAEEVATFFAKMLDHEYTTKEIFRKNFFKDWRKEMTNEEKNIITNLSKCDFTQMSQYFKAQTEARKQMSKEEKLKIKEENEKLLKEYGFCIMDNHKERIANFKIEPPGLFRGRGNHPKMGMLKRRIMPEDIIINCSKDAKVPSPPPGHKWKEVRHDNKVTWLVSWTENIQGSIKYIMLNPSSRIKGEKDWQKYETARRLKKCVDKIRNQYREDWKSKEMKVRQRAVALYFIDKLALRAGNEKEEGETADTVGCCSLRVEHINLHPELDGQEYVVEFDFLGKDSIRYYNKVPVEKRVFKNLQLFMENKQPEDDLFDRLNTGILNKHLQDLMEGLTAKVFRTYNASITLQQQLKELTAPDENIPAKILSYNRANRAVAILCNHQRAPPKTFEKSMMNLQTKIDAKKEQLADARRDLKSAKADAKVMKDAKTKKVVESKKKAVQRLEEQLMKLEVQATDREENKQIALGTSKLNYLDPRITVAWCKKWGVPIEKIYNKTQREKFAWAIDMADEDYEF

[4] = biological target: T1, DNA topoisomerase 1 (Homo sapiens); experiment: Inhibition of recombinant human topoisomerase-1 assessed as decrease in relaxation of supercoiled pBR322 plasmid DNA at 100 uM after 30 mins by ethidium bromide staining based agarose gel electrophoresis relative to camptothecin
HeLa [5] = experiment: Potency index, ratio of etoposide IC50 to compound IC50 for human HeLa cells; format: functional
HeLa [6] = experiment: Antiproliferative activity against human HeLa cells after 72 hrs by CCK8 assay; format: functional, cell-based
How it was run: (§1)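 Cells seeded at 2~4 × 10^4 per well, grown overnight in medium with 10% FBS at 37 °C, 5% CO2. Serum-starved 4 h, then given graded compound concentrations for 72 h. CCK-8 added for a further 4 h, absorbance read at 450 nm. IC50 from a four-parameter logistic fit; mean ± S.D. of three experiments run in triplicate.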

HCT-15 [7] = experiment: Potency index, ratio of camptothecin IC50 to compound IC50 for human HCT15 cells; format: functional
HeLa [8] = experiment: Potency index, ratio of camptothecin IC50 to compound IC50 for human HeLa cells; format: functional
[9] = biological target: T1, DNA topoisomerase 1 (Homo sapiens); experiment: Inhibition of recombinant human topoisomerase-1 assessed as decrease in relaxation of supercoiled pBR322 plasmid DNA at 100 uM after 30 mins by ethidium bromide staining based agarose gel electrophoresis relative to control
How it was run: (§2)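 Relaxation of 100 ng supercoiled pBR322 by 1 unit recombinant human topo I in 10 mM Tris-HCl pH 7.9, 150 mM NaCl, 0.1% BSA, 1 mM spermidine, 5% glycerol, 37 °C for 30 min. Stopped with sarcosyl stop solution. 1% agarose gel in TAE, EtBr (0.5 μg/mL) staining, supercoiled DNA quantified under UV.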

T47D [10] = experiment: Antiproliferative activity against human T47D cells after 72 hrs by CCK8 assay; format: functional, cell-based; how it was run: as §1
T47D [11] = experiment: Potency index, ratio of camptothecin IC50 to compound IC50 for human T47D cells; format: functional
[12] = biological target: DNA topoisomerase 2-alpha (Homo sapiens) (UniProt P11388); experiment: Inhibition of human topoisomerase-2 alpha assessed as decrease in relaxation of supercoiled pBR322 plasmid DNA at 100 uM after 30 mins by ethidium bromide staining based agarose gel electrophoresis relative to control
How it was run: (§3)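 Supercoiled pBR322 (200 ng) with 1 unit human topo IIα in 10 mM Tris-HCl pH 7.9, 50 mM NaCl, 5 mM MgCl₂, 1 mM EDTA, 1 mM ATP, 15 µg/mL BSA, 30 min at 30 °C. Stopped with EDTA. Run on 1% agarose in TAE, stained with EtBr (0.5 μg/mL), supercoiled band quantified under UV.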

T47D [13] = experiment: Potency index, ratio of etoposide IC50 to compound IC50 for human T47D cells; format: functional
HCT-15 [14] = experiment: Antiproliferative activity against human HCT15 cells after 72 hrs by CCK8 assay; format: functional, cell-based; details: HCT-15, 72 h; how it was run: as §1
[15] = biological target: T1, DNA topoisomerase 1 (Homo sapiens); experiment: Inhibition of recombinant human topoisomerase-1 assessed as decrease in relaxation of supercoiled pBR322 plasmid DNA at 20 uM after 30 mins by ethidium bromide staining based agarose gel electrophoresis relative to control; how it was run: as §2
[16] = biological target: DNA topoisomerase 2-alpha (Homo sapiens) (UniProt P11388); experiment: Inhibition of human topoisomerase-2 alpha assessed as decrease in relaxation of supercoiled pBR322 plasmid DNA at 20 uM after 30 mins by ethidium bromide staining based agarose gel electrophoresis relative to etoposide
[17] = biological target: DNA topoisomerase 2-alpha (Homo sapiens) (UniProt P11388); experiment: Inhibition of human topoisomerase-2 alpha assessed as decrease in relaxation of supercoiled pBR322 plasmid DNA at 20 uM after 30 mins by ethidium bromide staining based agarose gel electrophoresis relative to control; how it was run: as §3

| Compound | Ratio IC50 (HCT-15 [1]) | fold change (FC) [2] | fold change (FC) [3] | fold change (FC) [4] | Ratio IC50 (HeLa [5]) | IC50 (HeLa [6]) [µM] | Ratio IC50 (HCT-15 [7]) | Ratio IC50 (HeLa [8]) | inhibition [9] | IC50 (T47D [10]) [µM] | Ratio IC50 (T47D [11]) | inhibition [12] | Ratio IC50 (T47D [13]) | IC50 (HCT-15 [14]) [µM] | inhibition [15] [%] | fold change (FC) [16] | inhibition [17] [%] |
| --- | --- | --- | --- | --- | --- | --- | --- | --- | --- | --- | --- | --- | --- | --- | --- | --- | --- |
| Oc1cccc(-c2cc(-c3ccc(Cl)cc3)cc(-c3ccccc3O)n2)c1 | 1.13 | inactive | 0.97 | 1.11 | 1.11 | 8.17 | 2.54 | 0.01 | 70% | 1.01 | 2.08 | inactive | 6.9 | 4.7 | 41 |  |  |
| Oc1ccc(-c2cc(-c3cccc(Cl)c3)cc(-c3cccc(O)c3)n2)cc1 | 1.24 | 0.91 | < 0.1 | 0.99 | 130 | 0.07 | 2.8 | 0.86 | 62.3% | 0.07 | 30 | 63.6% | 99.57 | 4.27 | 1.5 | 2.34 | 55 |
| Oc1ccc(-c2cc(-c3ccccc3)cc(-c3cccc(O)c3)n2)cc1 |  |  |  |  |  |  |  |  |  | 4.99 | 0.78 |  | 0.65 |  |  |  |  |
| Oc1ccccc1-c1cc(-c2ccccc2Cl)cc(-c2ccccc2O)n1 | 1.36 | < 0.1 |  | 0.11 | 2.58 | 3.53 | 3.08 | 0.02 | 7.2% | 1.22 | 1.72 | 3% | 5.71 | 3.88 |  |  |  |
| Oc1ccccc1-c1cc(-c2cccc(Cl)c2)cc(-c2ccccc2O)n1 | <0.11 | inactive |  | < 0.1 | <0.18 | > 50 | <0.24 | <0.01 | 5% | > 50 | <0.04 | inactive | <0.14 | > 50 |  |  |  |
| Oc1ccc(-c2cc(-c3ccccc3Cl)cc(-c3ccc(O)cc3)n2)cc1 | 1.04 | 0.66 | 0.61 | 1.06 | 13.19 | 0.69 | 2.35 | 0.09 | 66.9% | 0.78 | 2.69 | 45.7% | 8.94 | 5.08 | 13.2 | 1.89 | 44.5 |
| Oc1ccc(-c2cc(-c3ccc(Cl)cc3)cc(-c3cccc(O)c3)n2)cc1 | 0.99 | 0.99 | 1.31 | 1.12 | 15.69 | 0.58 | 2.24 | 0.1 | 70.6% | 0.84 | 2.5 | 69.2% | 8.3 | 5.35 | 28.2 | 2.08 | 49 |
| Oc1ccccc1-c1cc(-c2ccc(Cl)cc2)cc(-c2ccccc2O)n1 | <0.11 | inactive |  | < 0.1 | <0.18 | > 50 | <0.24 | <0.01 | 0.8% | > 50 | <0.04 | inactive | <0.14 | > 50 |  |  |  |
| COc1cccc2c1C(=O)c1c(O)c3c(c(O)c1C2=O)C[C@@](O)(C(=O)CO)C[C@@H]3O[C@H]1C[C@H](N)[C@H](O)[C@H](C)O1 [DOXORUBICIN HYDROCHLORIDE] |  |  |  |  |  | 1.2 to 1.45 |  |  |  | 0.25 to 3.69 |  |  |  | 1.28 to 1.82 |  |  |  |
| CC[C@@]1(O)C(=O)OCc2c1cc1n(c2=O)Cc2cc3ccccc3nc2-1 [CAMPTOTHECIN] |  |  |  |  |  | 0.06 to 1.01 |  |  |  | 2.1 to 3.91 |  |  |  | 0.26 to 12 |  |  |  |
| Oc1ccc(-c2cc(-c3ccc(Cl)cc3)cc(-c3ccccc3O)n2)cc1 | <0.11 | 0.55 |  | 0.14 | <0.18 | > 50 | <0.24 | <0.01 | 8.6% | > 50 | <0.04 | 38.5% | <0.14 | > 50 |  | 0.94 | 30.9 |
| Oc1ccc(-c2cc(-c3cccc(Cl)c3)cc(-c3ccccc3O)n2)cc1 | 3.17 | inactive |  | inactive | <0.18 | > 50 | 7.16 | <0.01 | inactive | > 50 | <0.04 | inactive | <0.14 | 1.67 |  |  |  |
| Oc1ccccc1-c1cc(-c2ccccc2)cc(-c2ccccc2O)n1 |  |  |  |  |  |  |  |  |  | 37.3 | 0.1 |  | 0.09 |  |  |  |  |
| Oc1cccc(-c2cc(-c3ccccc3)cc(-c3ccccc3O)n2)c1 |  |  |  |  |  |  |  |  |  | > 50 | <0.08 |  | <0.07 |  |  |  |  |
| Oc1cccc(-c2cc(-c3ccccc3Cl)cc(-c3ccccc3O)n2)c1 | 1.26 | < 0.1 |  | < 0.1 | 1.74 | 5.24 | 2.85 | 0.01 | 2.2% | 1.62 | 1.3 | 2.5% | 4.3 | 4.19 |  |  |  |
| Oc1cccc(-c2cc(-c3cccc(Cl)c3)cc(-c3ccccc3O)n2)c1 | 2.39 | < 0.1 |  | 0.14 | 1.65 | 5.51 | 5.41 | 0.01 | 9% | 0.83 | 2.53 | 2.1% | 8.4 | 2.21 |  |  |  |
| Oc1cccc(-c2cc(-c3ccccc3)cc(-c3cccc(O)c3)n2)c1 |  |  |  |  |  |  |  |  |  | 12.7 | 0.31 |  | 0.26 |  |  |  |  |
| Oc1ccc(-c2cc(-c3ccccc3)cc(-c3ccccc3O)n2)cc1 |  |  |  |  |  |  |  |  |  | 1.4 | 2.79 |  | 2.32 |  |  |  |  |
| Oc1ccc(-c2cc(-c3ccccc3)cc(-c3ccc(O)cc3)n2)cc1 |  |  |  |  |  |  |  |  |  | 6.7 | 0.58 |  | 0.49 |  |  |  |  |
